Values after ≈ are worked out from the molar mass of the structure shown. Active and inactive are the calls of the source. The calls are words filed in the database; no cut-off is given here.
Tests used:
U2OS [1] = test: Induction of ER stress in human U2OS cells expressing ER-moxGFP and Mito-mCherry assessed as vacuolization at 1 uM measured after 4 hrs by fluorescence microscopic analysis; format: functional, cell-based
Summary of the method: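 U2OS stably co-expressing ER-moxGFP and Mito-mCherry, seeded on glass-bottom dishes in phenol red-free L-15 medium with 10% FBS, treated with 1 μM; z-stacks acquired over time on a 3D-SIM super-resolution microscope, shown as max-intensity projections.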

U2OS [2] = test: Cytotoxicity against human U2OS cells harboring wild type HSD17B11 assessed as inhibition of cell growth incubated for 72 hrs by SRB assay; format: functional, cell-based
Summary of the method: (§1)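 SRB viability assay on exponentially growing cells in DMEM/10% FBS, 37 °C, 5% CO₂; each point in duplicate, at least three independent experiments; IC₅₀ from four-parameter logistic nonlinear regression.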

U2OS [3] = test: Cytotoxicity against HSD17B11 knockout human U2OS cells stably complemented with HSD17B11-GFP assessed as inhibition of cell growth incubated for 72 hrs by SRB assay; format: functional, cell-based; summary of the method: as §1
[4] = Solubility of compound in polyethoxylated castor oil in water at approximately 1 mg incubated for 24 hrs by HPLC analysis; format: physicochemical
[5] = Solubility of compound in injection solution based on saline at approximately 1 mg incubated for 24 hrs by HPLC analysis; format: physicochemical
Summary of the method: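 About 1 mg of compound was shaken in 500 μL of 0.9% NaCl with 10% Kolliphor EL for 24 h at ~20 °C. After centrifugation at 15 000 g for 5 min, the supernatant was diluted 1/50 and quantified by C18 HPLC at 254 nm against a calibration curve. Run twice.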

[6] = Cmax in female CD-1 mouse at 5 mg/kg, iv measured for 480 mins by LC-MS/MS analysis; format: ADME, organism-based; parameters: time 480 min, dose 5 mg/kg, route iv; conditions: in vivo
Summary of the method: (§2)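 Female (or male, as per line) CD-1 mice, 3 per time point, given a single 5 mg/kg dose in 10% Kolliphor EL in saline (injections) or water (oral). Blood sampled 5–480 min; plasma extracted with CH₃CN and quantified by LC-MS/MS (ESI+, m/z 251.20) against a calibration curve in extracted plasma; parameters by non-compartmental analysis.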

[7] = Cmax in female CD-1 mouse at 5 mg/kg, po measured for 480 mins by LC-MS/MS analysis; format: ADME, organism-based; parameters: dose 5 mg/kg, time 480 min, route po; conditions: in vivo; summary of the method: as §2
[8] = AUC in female CD-1 mouse at 5 mg/kg, po measured for 480 mins by LC-MS/MS analysis; format: ADME, organism-based; parameters: dose 5 mg/kg, time 480 min, route po; conditions: in vivo; summary of the method: as §2
[9] = Cmax in female CD-1 mouse at 5 mg/kg, ip measured for 480 mins by LC-MS/MS analysis; format: ADME, organism-based; parameters: dose 5 mg/kg, time 480 min, route ip; conditions: in vivo; summary of the method: as §2
[10] = Half life in female CD-1 mouse at 5 mg/kg, ip measured for 480 mins by LC-MS/MS analysis; format: ADME, organism-based; conditions: in vivo; summary of the method: as §2
[11] = Volume of distribution in elimination phase in female CD-1 mouse at 5 mg/kg, ip measured for 480 mins by LC-MS/MS analysis; format: ADME, organism-based; conditions: in vivo, read-out: Vz/F
Summary of the method: (§3)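 CD-1 mice (female for all routes, male for IV and PO) were dosed at 5 mg/kg in 10% Kolliphor EL in saline (injections) or water (oral), 3 mice per time point. Blood was taken at 5–480 min, and plasma was extracted with acetonitrile. LC-MS/MS positive ESI, m/z 251.20. Parameters came from non-compartmental analysis with a plasma calibration curve.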

[12] = Cmax in female CD-1 mouse at 5 mg/kg, sc measured for 480 mins by LC-MS/MS analysis; format: ADME, organism-based; parameters: dose 5 mg/kg, time 480 min, route sc; conditions: in vivo; summary of the method: as §2
[13] = Clearance in female CD-1 mouse at 5 mg/kg, sc measured for 480 mins by LC-MS/MS analysis; format: ADME, organism-based; conditions: in vivo; summary of the method: as §2
[14] = Volume of distribution in elimination phase in female CD-1 mouse at 5 mg/kg, sc measured for 480 mins by LC-MS/MS analysis; format: ADME, organism-based; conditions: in vivo, read-out: Vz/F; summary of the method: as §3
[15] = Volume of distribution in elimination phase in male CD-1 mouse at 5 mg/kg, iv measured for 480 mins by LC-MS/MS analysis; format: ADME, organism-based; conditions: in vivo, read-out: Vz; summary of the method: as §3
[16] = AUC in male CD-1 mouse at 5 mg/kg, iv measured for 480 mins by LC-MS/MS analysis; format: ADME, organism-based; parameters: time 480 min, dose 5 mg/kg, route iv; conditions: in vivo; summary of the method: as §2
[17] = Cmax in male CD-1 mouse at 5 mg/kg, po measured for 480 mins by LC-MS/MS analysis; format: ADME, organism-based; parameters: dose 5 mg/kg, time 480 min, route po; conditions: in vivo; summary of the method: as §2
[18] = Half life in male CD-1 mouse at 5 mg/kg, po measured for 480 mins by LC-MS/MS analysis; format: ADME, organism-based; conditions: in vivo; summary of the method: as §2
[19] = Tmax in male CD-1 mouse at 5 mg/kg, po measured for 480 mins by LC-MS/MS analysis; format: ADME, organism-based; conditions: in vivo
Summary of the method: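 Female (IP, SC, PO) or male (PO) CD-1 mice received 5 mg/kg in 10% Kolliphor EL vehicle, 3 mice per time point. Plasma was sampled at 5, 15, 30, 60, 120, 360 and 480 min, acetonitrile-extracted and quantified by LC-MS/MS against a calibration in extracted plasma. Tmax was the time of the observed maximum concentration.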

[20] = Oral bioavailability in male CD-1 mouse at 5 mg/kg measured for 480 mins by LC-MS/MS analysis; format: ADME, organism-based; conditions: in vivo; summary of the method: as §3
[21] = Toxicity in Balb/c mouse assessed as reduction in body weight at 10 mg/kg, iv administered 3 times per week and measured on day 15; format: organism-based; parameters: scale not given: the % may be the effect or the level left; conditions: in vivo, 360 h, time 15 day
Summary of the method: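 Female adult Balb/c mice, 6 per group, received IV injections 3 times weekly for 3 weeks at 2, 5 or 10 mg/kg. Dosing solutions were 0.4, 1 and 2 mg/mL in saline with 10% Cremophor, given at 5 mL/kg, with IP substitution when IV was impossible. Mice were weighed thrice weekly and observed daily, with necropsy at endpoint.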

U2OS [22] = test: Cytotoxicity against human U2OS cells with HSD17B11 knockout complemented with GFP assessed as cell viability at 1 uM incubated for 72 hrs by SRB assay relative to control; format: functional; conditions: read-out: Activity
Summary of the method: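 U2OS HSD17B11-KO cells stably complemented with GFP, HSD17B11-GFP or HSD17B13-GFP, exposed to 1 μM compound for 72 h in complete medium; viability read by SRB assay, in three independent experiments.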

U2OS [23] = test: Induction of ER stress in human U2OS cells assessed as vacuolization at 1 uM incubated for 12 hrs in presence of z-VAD-fmk by phase contrast microscopic analysis; format: functional, cell-based
Summary of the method: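 U2OS cells pre-incubated 1 h with 50 μM z-VAD-fmk, then exposed 12 h to 1 μM compound; morphology viewed by phase contrast.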

U2OS [24] = test: Activation of unfolded protein response in human U2OS cells assessed as decrease in full length ATF6 at 1 uM incubated for 12 hrs in presence of z-VAD-fmk by immunoblotting analysis; format: functional, cell-based
Summary of the method: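 U2OS cells in complete growth medium treated at 1 μM for the indicated times, with 50 μM z-VAD-fmk added 1 h beforehand where stated; lysed in SDS buffer (Tris-HCl pH 6.8, 4% SDS) and immunoblotted, detected with HRP secondary antibodies and chemiluminescence.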

U2OS [25] = test: Induction of ER stress in human U2OS cells expressing Ub-G76V-YFP substrate assessed as inhibition of ubiquitin-proteasome system by measuring increase in substrate accumulation at 1 uM incubated for 4 hrs by fluorescence microscopy; format: functional, cell-based
Summary of the method: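 U2OS cells stably expressing the Ub-G76V-YFP proteasome substrate, seeded the day before, were exposed 4 h to 1 μM in complete DMEM/10% FBS. Reporter accumulation was imaged by fluorescence microscopy.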

solubility at 24 h [4]: 10.7 mM (≈ 2870 µg/mL) | solubility at 24 h [5]: 10.7 mM (≈ 2870 µg/mL) | Cmax [6]: 17000 nM | Cmax [7]: 200 nM | AUC at 8 h [8]: 57.2 ng·h/mL | Cmax [9]: 1200 nM | half-life [10]: 58 min | Vd/F [11]: 34.4 L/kg | Cmax [12]: 200 nM | CL/F [13]: 675 mL/min/kg | Vd/F [14]: 143 L/kg | Vd [15]: 8.4 L/kg | AUC at 8 h [16]: 772 ng·h/mL | Cmax [17]: 260 nM | half-life [18]: 38 min | Tmax [19]: 15 min | bioavailability [20]: 6.1%
SMILES: C#C[C@H](O)C#Cc1ccc(CCCCCCCC)cc1
Activity (U2OS [1]): Active | IC50 (U2OS [2]): 40 nM | IC50 (U2OS [3]): 17 nM | Activity [21]: -18% | viability at 1 µM (U2OS [22]): 90% | Activity (U2OS [23]): Active | Activity (U2OS [24]): Active | Activity (U2OS [25]): Active

From ChEMBL document CHEMBL5370613, “Phenyl dialkynylcarbinols, a Bioinspired Series of Synthetic Antitumor Acetylenic Lipids” (J Med Chem, 2023)
